Results taken from ChEMBL document CHEMBL1649392, “Synthesis of substituted 3-amino-N-phenyl-1H-indazole-1-carboxamides endowed with antiproliferative activity” (Eur J Med Chem, 2011).

How the values were obtained:
Assay type in all cases: functional
[1] = system: T47D; assay: Antiproliferative activity against human T47D cells after 48 hrs by sulforhodamine B assay
Outline: (§1)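 NCI 60-cell-line panel screen: single dose 10 µM first, then 5-dose testing (0.01, 0.1, … molar series). For each line, GI50 is the molar concentration giving 50% inhibition of net cell growth, TGI gives total inhibition of net growth, and LC50 gives 50% net cell death. Method follows the NCI DTP protocol.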

[2] = Antiproliferative activity against human […] cells after 48 hrs by sulforhodamine B assay
Outline: (§2)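 NCI 60-cell-line panel covering nine cancer types (leukemia, non-small cell lung, colon, CNS, melanoma, ovarian, renal, prostate, breast). Compounds were first tested at a single dose, then in a five-dose screen (series starting 0.01, 0.1 …) if they met NCI threshold criteria. Reported per line: GI50 (molar concentration inhibiting 50% net growth), TGI (total growth inhibition) and LC50 (50% net cell death).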

[3] = system: HOP-62; assay: Antiproliferative activity against human HOP62 cells after 48 hrs by sulforhodamine B assay; settings: HOP-62, 48 h; outline: as §2
[4] = system: HOP-92; assay: Antiproliferative activity against human HOP92 cells after 48 hrs by sulforhodamine B assay; settings: HOP-92, 48 h; outline: as §2
[5] = system: NCI-H322M; assay: Antiproliferative activity against human NCI-H322M cells after 48 hrs by sulforhodamine B assay; outline: as §2
[6] = system: NCI-H460; assay: Antiproliferative activity against human NCI-H460 cells after 48 hrs by sulforhodamine B assay; settings: NCI-H460, 48 h; outline: as §2
[7] = system: NCI-H522; assay: Antiproliferative activity against human NCI-H522 cells after 48 hrs by sulforhodamine B assay; settings: NCI-H522, 48 h; outline: as §2
[8] = system: COLO 205; assay: Antiproliferative activity against human COLO205 cells after 48 hrs by sulforhodamine B assay; settings: COLO 205, 48 h; outline: as §2
[9] = system: HCC 2998; assay: Antiproliferative activity against human HCC2998 cells after 48 hrs by sulforhodamine B assay; settings: HCC 2998, 48 h; outline: as §2
[10] = system: HCT-15; assay: Antiproliferative activity against human HCT15 cells after 48 hrs by sulforhodamine B assay; settings: HCT-15, 48 h; outline: as §2
[11] = system: KM12; assay: Antiproliferative activity against human KM12 cells after 48 hrs by sulforhodamine B assay; settings: KM12, 48 h; outline: as §2
[12] = system: SF-268; assay: Antiproliferative activity against human SF268 cells after 48 hrs by sulforhodamine B assay; settings: SF-268, 48 h; outline: as §2
[13] = system: SF-295; assay: Antiproliferative activity against human SF295 cells after 48 hrs by sulforhodamine B assay; settings: SF-295, 48 h; outline: as §2
[14] = system: SNB-19; assay: Antiproliferative activity against human SNB19 cells after 48 hrs by sulforhodamine B assay; settings: SNB-19, 48 h; outline: as §2
[15] = system: SNB-75; assay: Antiproliferative activity against human SNB75 cells after 48 hrs by sulforhodamine B assay; settings: SNB-75, 48 h; outline: as §2
[16] = system: Malme-3M; assay: Antiproliferative activity against human MALME-3M cells after 48 hrs by sulforhodamine B assay; outline: as §2
[17] = system: SK-MEL-2; assay: Antiproliferative activity against human SK-MEL-2 cells after 48 hrs by sulforhodamine B assay; settings: SK-MEL-2, 48 h; outline: as §2
[18] = system: SK-MEL-28; assay: Antiproliferative activity against human SK-MEL-28 cells after 48 hrs by sulforhodamine B assay; settings: SK-MEL-28, 48 h; outline: as §2
[19] = system: UACC-257; assay: Antiproliferative activity against human UACC257 cells after 48 hrs by sulforhodamine B assay; settings: UACC-257, 48 h; outline: as §1
[20] = system: UACC-62; assay: Antiproliferative activity against human UACC62 cells after 48 hrs by sulforhodamine B assay; settings: UACC-62, 48 h; outline: as §1
[21] = system: IGROV-1; assay: Antiproliferative activity against human IGROV1 cells after 48 hrs by sulforhodamine B assay; settings: IGROV-1, 48 h; outline: as §2
[22] = system: OVCAR-5; assay: Antiproliferative activity against human OVCAR5 cells after 48 hrs by sulforhodamine B assay; settings: OVCAR-5, 48 h; outline: as §2
[23] = system: SK-OV-3; assay: Antiproliferative activity against human SKOV3 cells after 48 hrs by sulforhodamine B assay; settings: SK-OV-3, 48 h; outline: as §2
[24] = system: A498; assay: Antiproliferative activity against human A498 cells after 48 hrs by sulforhodamine B assay; settings: A498, 48 h; outline: as §2
[25] = system: ACHN; assay: Antiproliferative activity against human ACHN cells after 48 hrs by sulforhodamine B assay; outline: as §2
[26] = system: CAKI-1; assay: Antiproliferative activity against human Caki1 cells after 48 hrs by sulforhodamine B assay; settings: CAKI-1, 48 h; outline: as §2
[27] = system: RXF 393; assay: Antiproliferative activity against human RXF393 cells after 48 hrs by sulforhodamine B assay; settings: RXF 393, 48 h; outline: as §2
[28] = system: SN12C; assay: Antiproliferative activity against human SN12C cells after 48 hrs by sulforhodamine B assay; outline: as §2
[29] = system: PC-3; assay: Antiproliferative activity against human PC3 cells after 48 hrs by sulforhodamine B assay; settings: PC-3, 48 h; outline: as §2
[30] = system: DU-145; assay: Antiproliferative activity against human DU145 cells after 48 hrs by sulforhodamine B assay; settings: DU-145, 48 h; outline: as §2
[31] = Antiproliferative activity against human Hs 578T cells after 48 hrs by sulforhodamine B assay; outline: as §2
[32] = read-out: LC50 (the source's name)

Nc1nn(C(=O)Nc2ccc(Cc3ccccc3)cc2)c2ccc(Cl)cc12
GI50 [1]: 0.0741 µM | LC50 (concentration giving 50% net cell death) [1]: > 100 µM | TGI [1]: 27.6 µM | GI50 [2]: 2.58 µM | TGI [2]: 46.5 µM | CC50 [2, 32]: > 100 µM | GI50 [3]: 1.21 µM | LC50 (concentration causing 50% net cell death) [3]: 59.7 µM | TGI [3]: 16.4 µM | GI50 [4]: 10.7 µM | LC50 [4]: > 100 µM | TGI [4]: 33.7 µM | GI50 [5]: 18.2 µM | TGI [5]: > 100 µM | CC50 [5, 32]: > 100 µM | GI50 [6]: 0.0645 µM | TGI [6]: 14.7 µM | CC50 [6, 32]: 60.6 µM | GI50 [7]: 15.6 µM | LC50 (concentration causing 50% net cell death) [7]: > 100 µM | TGI [7]: > 100 µM | GI50 [8]: 0.588 µM | LC50 (concentration causing 50% net cell death) [8]: > 100 µM | TGI [8]: 23.8 µM | GI50 [9]: 0.238 µM | TGI [9]: 1.53 µM | CC50 [9, 32]: > 100 µM | GI50 [10]: 0.0458 µM | LC50 (concentration causing 50% net cell death) [10]: > 100 µM | TGI [10]: > 100 µM | GI50 [11]: 0.0726 µM | TGI [11]: > 100 µM | CC50 [11, 32]: > 100 µM | GI50 [12]: 13 µM | TGI [12]: 47.7 µM | CC50 [12, 32]: > 100 µM | GI50 [13]: 0.0515 µM | LC50 [13]: > 100 µM | TGI [13]: 24.2 µM | GI50 [14]: 14.6 µM | TGI [14]: 43.3 µM | CC50 [14, 32]: > 100 µM | GI50 [15]: 14 µM | LC50 (concentration causing 50% net cell death) [15]: 74.5 µM | TGI [15]: 32.3 µM | GI50 [16]: 6.69 µM | LC50 (concentration causing 50% net cell death) [16]: > 100 µM | TGI [16]: 54.8 µM | GI50 [17]: 33.6 µM | TGI [17]: > 100 µM | CC50 [17, 32]: > 100 µM | GI50 [18]: 18.5 µM | TGI [18]: > 100 µM | CC50 [18, 32]: > 100 µM | GI50 [19]: 4.92 µM | TGI [19]: > 100 µM | CC50 [19, 32]: > 100 µM | GI50 [20]: 0.0412 µM | TGI [20]: > 100 µM | CC50 [20, 32]: > 100 µM | GI50 [21]: 13.7 µM | TGI [21]: > 100 µM | CC50 [21, 32]: > 100 µM | GI50 [22]: 18.8 µM | TGI [22]: > 100 µM | CC50 [22, 32]: > 100 µM | GI50 [23]: 15.8 µM | TGI [23]: 50.5 µM | CC50 [23, 32]: > 100 µM | GI50 [24]: 16.1 µM | TGI [24]: 60.7 µM | CC50 [24, 32]: > 100 µM | GI50 [25]: 0.0468 µM | TGI [25]: 17.4 µM | CC50 [25, 32]: > 100 µM | GI50 [26]: 0.217 µM | TGI [26]: > 100 µM | CC50 [26, 32]: > 100 µM | GI50 [27]: 13.5 µM | TGI [27]: 31.5 µM | CC50 [27, 32]: 73.4 µM | GI50 [28]: 14.6 µM | TGI [28]: 42.9 µM | CC50 [28, 32]: > 100 µM | GI50 [29]: 2.9 µM | TGI [29]: 44.3 µM | CC50 [29, 32]: > 100 µM | GI50 [30]: 10.4 µM | TGI [30]: 28.9 µM | CC50 [30, 32]: 80 µM | GI50 [31]: 13.3 µM | TGI [31]: 41.7 µM | CC50 [31, 32]: > 100 µM
